Columns and labels:
[1] = target: T1, human neutrophil elastase (HNE) (Homo sapiens, UniProt P08246); experiment: HNE inhibition assay; assay type: biochemical
T1 sequence (P08246 30-247 limits assumed): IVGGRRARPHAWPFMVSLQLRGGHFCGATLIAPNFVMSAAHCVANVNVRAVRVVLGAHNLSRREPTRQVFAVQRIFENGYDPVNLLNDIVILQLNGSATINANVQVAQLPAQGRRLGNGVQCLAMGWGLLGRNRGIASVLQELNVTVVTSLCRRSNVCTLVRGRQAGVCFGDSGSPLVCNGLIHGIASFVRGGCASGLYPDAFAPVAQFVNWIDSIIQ
Method in brief: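 Human neutrophil elastase (20 mU/mL) in 200 mM Tris-HCl pH 7.5 with 0.01% BSA and 0.05% Tween-20, pre-incubated 5 min with test compound (DMSO final 1%). Started with 25 μM MeOSuc-Ala-Ala-Pro-Val-AMC. Fluorescence (ex 355/em 460 nm) read every 30 s for 10 min at 25 °C.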

Stability in human serum = assay type: in vitro ADME; settings: 25 °C
Method in brief: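 Serum prepared by clotting fresh human blood 1 h at room temperature. Test compound (10 mM DMSO stock) added to serum and incubated at 25 °C. Timed aliquots quenched in acetonitrile and centrifuged 5 min at 10 000g. Analysed by RP-HPLC: C18 column, acetonitrile/water 65/35 with 0.1% TFA, 1 mL/min, 40 °C, diode-array detection 200–300 nm. Remaining compound calculated from peak area.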

[2] = target: T1, human neutrophil elastase (HNE); experiment: HNE inhibition constant; assay type: biochemical
HNE = target: T2, HNE (Homo sapiens, UniProt P08246); experiment: Reactivation of the HNE–inhibitor complex after ultrafiltration; assay type: biochemical; settings: 25 μM inhibitor, data not shown
T2 sequence (P08246 30-247 limits assumed): T1 sequence (P08246 30-247 limits assumed)

[3] = Spontaneous hydrolysis in phosphate buffer; assay type: physicochemical; settings: after 60 min in aqueous buffer, absorbance at 325 nm
Method in brief: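 Test compound in 0.05 M phosphate buffer, pH 7.3, at 25 °C. Absorbance at each compound's absorption maximum read over time until no further decrease (A∞). k′ taken from the slope of log(At–A∞) vs time; t1/2 = 0.693/k′.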

SMILES | HNE inhibitory activity (in words) [1] | also measured
CCOC(=O)c1nn(C)c2ccccc2c1=O [Compound 5, Ethyl 1-methyl-4-oxo-1,4-dihydrocinnoline-3-carboxylate] | completely inactive | 
CCOC(=O)c1nn(Cc2cccc(C)c2)c2ccccc2c1=O [Compound 6, Ethyl 1-(3-methylbenzyl)-4-oxo-1,4-dihydrocinnoline-3-carboxylate] | completely inactive | 
Cc1cccc(C(=O)n2nc(C(=O)O)c(=O)c3ccccc32)c1 [Compound 8, 1-(3-Methylbenzoyl)-4-oxo-1,4-dihydrocinnoline-3-carboxylic acid] | loss of activity | 
Cc1cccc(C(=O)n2nc(-c3ccccc3)c(=O)c3ccccc32)c1 [Compound 11a, 1-(3-Methylbenzoyl)-3-phenylcinnolin-4(1H)-one] | loss of activity | 
Cc1cccc(C(=O)n2nc(CO)c(=O)c3ccccc32)c1 [Compound 11d, 3-(Hydroxymethyl)-1-(3-methylbenzoyl)cinnolin-4(1H)-one] | loss of activity | 
Cc1cccc(C(=O)n2ncc(=O)c3ccccc32)c1 [Compound 18a, 1-(3-Methylbenzoyl)cinnolin-4(1H)-one] |  | percent of initial compound remaining (Stability in human serum; 5 min of incubation): < 3%; compound remaining (Stability in human serum; after 10 min): essentially no detectable compounds; Ki [2]: 75 nM; Type of HNE inhibition ([2]; double-reciprocal Lineweaver–Burk plots): competitive inhibitors; Recovery of HNE activity after removing free inhibitor (HNE): fully reversible
Cc1cccc(C(=O)N2NCC(O)c3ccccc32)c1 (stereo not drawn) [Compound 19, (4-Hydroxy-3,4-dihydrocinnolin-1(2H)-yl)(m-tolyl)meyhanone] | completely devoid of activity | 
Cc1cccc(C(=O)n2ncc(=O)c3cc([N+](=O)[O-])ccc32)c1 [Compound 21a, 1-(3-Methylbenzoyl)-6-nitrocinnolin-4(1H)-one] |  | Extent of hydrolysis [3]: hydrolyzed almost completely

Reference: PMC4721940 (Journal of enzyme inhibition and medicinal chemistry, 2015)
